From article PMC5248591 (Journal of Clinical Pharmacology, 2016)
Several values for one entry are separate records, joined by “and”; a condition that tells them apart may be missing. Equal entries are not always repeated. Where two headings read alike, the source gives them in different places. One block for each molecule: values may come before it.

Columns and labels:
[1] = tested on: DLBCL; conditions: phase 2 study in DLBCL; cited from earlier work
[2] = tested on: serum levels of CCL3 and CCL4; conditions: cited from earlier work
[3] = tested on: relapsed CLL; conditions: cited from earlier work
[4] = tested on: CD3/CD28‐induced T‐cell activation (ZAP70‐dependent); test: T‐cell activation; format: cell-based, human; conditions: MAD, steady state after 10 once‐daily doses
[5] = tested on: ZAP70; conditions: read-out: ZAP70 IC50; purified kinase assay; cited from earlier work
[6] = tested on: fMLP‐mediated basophil degranulation; test: fMLP‐induced basophil degranulation; format: cell-based, human
[7] = tested on: opRBC‐induced (FcγR) neutrophil ROS generation; test: Neutrophil oxidative burst induced by opRBC in whole blood in vitro; format: cell-based, human
[8] = tested on: PMA/PKC‐mediated pERK Y204; test: PMA‐induced pERK Y204 in B cells, specificity control, whole blood; format: cell-based, human; conditions: SAD 200‐ and 300‐mg cohorts combined
[9] = tested on: hind‐paw inflammation; conditions: rat CIA, p < 0.05, cited from earlier work
[10] = tested on: PMA‐induced pERK Y204; test: Rat whole blood phospho‐flow: PMA‐induced pERK Y204; format: cell-based; conditions: 5 μM
[11] = tested on: PMA‐induced T‐cell activation (PKC‐dependent); test: T‐cell activation; format: cell-based, human; conditions: MAD, steady state after 10 once‐daily doses
[12] = Safety and tolerability, SAD study
[13] = SAD study: plasma and urine pharmacokinetics after a single oral dose; format: in vivo, human; conditions: for Ae0‐96 / fe0‐96: urine, mean (SD); for Tmax / half-life / Cmax / AUC(0-t): human, plasma
[14] = Safety and tolerability, MAD study; format: in vivo, human
[15] = tested on: FcγR‐mediated DC activation; test: Dendritic cell activation by opsonized sheep red blood cells; format: cell-based, human; conditions: immature DCs from healthy donors, in vitro
Procedure, shortened: (§1)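 Cells (0.5 × 10⁶/well) were preincubated 1 h with test compound, then stimulated overnight with 1 μg/mL LPS or antibody-opsonized sheep RBCs. CD80/86 and MHCII were read by flow cytometry; values are % of vehicle, n = 5.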

[16] = format: in vivo, human; conditions: for Fluctuation / Ae0‐24 / fe0‐24 / t1/2 / Cmax: mean (SD); for Ae0‐24 / fe0‐24: urine; for CL renal: urine and plasma
[17] = tested on: LPS‐induced DC activation; test: Dendritic cell activation by LPS; format: cell-based, human; conditions: in vitro; 1 μM in Figure 5C
Procedure, shortened: as §1

[18] = tested on: BCR/LYN‐mediated pSYK Y352; test: BCR signaling specificity control, pSYK Y352 in B cells, whole blood; format: cell-based, human
[19] = tested on: PMA/PKC‐induced B‐cell activation; test: PMA‐induced B‐cell activation; format: cell-based, human
[20] = MAD, all dose levels, data not shown
[21] = SAD 200‐ and 300‐mg cohorts combined

Compound: COc1cc(Nc2ncc(F)c(Nc3ccc4c(n3)N(COP(=O)(O)O)C(=O)C(C)(C)O4)n2)cc(OC)c1OC [fostamatinib]
overall response rate [1]: 3%

Compound: C=CC(=O)N1CCC[C@@H](n2nc(-c3ccc(Oc4ccccc4)cc3)c3c(N)ncnc32)C1 [ibrutinib]
inhibition of serum CCL3 and CCL4 markers [2]: > 90%

Compound: c1cn2cc(-c3ccc4cn[nH]c4c3)nc(Nc3ccc(N4CCOCC4)cc3)c2n1 [GS9973]
Duration of response ([3]; majority of responding patients): greater than 6 months
patients achieving decreased adenopathy ([3]; phase 2, relapsed CLL): 94.5%
patients having experienced a partial response ([3]; phase 2, relapsed CLL): 61.5%

Intersubject variability (%CV) of Cmax and AUClast ([13]; SAD, 6 out of 7 dose cohorts): < 40%
Ae0‐96 ([13]; SAD, single oral 30 mg): 0.4 (0.3) mg
fe0‐96 ([13]; SAD, single oral 30 mg): 1.5 (0.9) %
Ae0‐96 ([13]; SAD, single oral 100 mg): 2.4 (0.5) mg
fe0‐96 ([13]; SAD, single oral 100 mg): 2.4 (0.5) %
Ae0‐96 ([13]; SAD, single oral 200 mg): 4.3 (0.8) mg
fe0‐96 ([13]; SAD, single oral 200 mg): 2.2 (0.4) %
Ae0‐96 ([13]; SAD, single oral 300 mg): 7.0 (2.0) mg
fe0‐96 ([13]; SAD, single oral 300 mg): 2.3 (0.7) %
Ae0‐96 ([13]; SAD, single oral 400 mg): 20.2 (14.3) mg
fe0‐96 ([13]; SAD, single oral 400 mg): 5.1 (3.6) %
Tmax ([13]; oral): 1 to 4 h
half-life ([13]; oral): 57 to 94 h
Cmax ([13]; po, 3 mg): 0.0015 µg/mL
Tmax ([13]; po, 3 mg): 1 h
AUC(0-t) ([13]; po, 10 mg): 0.15 µg·h/mL
Cmax ([13]; po, 10 mg): 0.0105 µg/mL
Tmax ([13]; po, 10 mg): 1 h
half-life ([13]; po, 10 mg): 57.1 h
AUC(0-t) ([13]; po, 30 mg): 0.878 µg·h/mL
Cmax ([13]; po, 30 mg): 0.0429 µg/mL
Tmax ([13]; po, 30 mg): 1 h
half-life ([13]; po, 30 mg): 56.7 h
AUC(0-t) ([13]; po, 100 mg): 5.4 µg·h/mL
Cmax ([13]; po, 100 mg): 0.263 µg/mL
Tmax ([13]; po, 100 mg): 2 h
half-life ([13]; po, 100 mg): 69.8 h
AUC(0-t) ([13]; po, 200 mg): 13.7 µg·h/mL
Cmax ([13]; po, 200 mg): 0.629 µg/mL
Tmax ([13]; po, 200 mg): 2 h
half-life ([13]; po, 200 mg): 77.2 h
AUC(0-t) ([13]; po, 300 mg): 11.8 µg·h/mL
Cmax ([13]; po, 300 mg): 0.558 µg/mL
Tmax ([13]; po, 300 mg): 2.1 h
half-life ([13]; po, 300 mg): 93.8 h
AUC(0-t) ([13]; po, 400 mg): 22.3 µg·h/mL
Cmax ([13]; po, 400 mg): 0.996 µg/mL
Tmax ([13]; po, 400 mg): 4 h
half-life ([13]; po, 400 mg): 65.1 h
Fluctuation ([16]; MAD day 10, 11 mg once daily): 90.7 (43.9) %
Tmax ([16]; MAD day 10, 11 mg once daily, median (min, max)): 1.5 (0.5, 2.0) Hours
Ae0‐24 ([16]; MAD day 10, 11 mg once daily): 0.4 (0.1) mg
fe0‐24 ([16]; MAD day 10, 11 mg once daily): 3.3 (1.3) %
Fluctuation ([16]; MAD day 10, 33 mg once daily): 88.0 (15.9) %
Tmax ([16]; MAD day 10, 33 mg once daily, median (min, max)): 1.5 (1.0, 2.1) Hours
Ae0‐24 ([16]; MAD day 10, 33 mg once daily): 1.3 (0.0) mg
fe0‐24 ([16]; MAD day 10, 33 mg once daily): 4.0 (0.1) %
Fluctuation ([16]; MAD day 10, 66 mg once daily): 98.8 (24.1) %
t1/2 ([16]; MAD day 10, 66 mg once daily): 61.3 Hours and 61.3 (10.2) Hours
Tmax ([16]; MAD day 10, 66 mg once daily, median (min, max)): 4.0 (2.0, 4.0) Hours
Ae0‐24 ([16]; MAD day 10, 66 mg once daily): 3.7 (0.6) mg
fe0‐24 ([16]; MAD day 10, 66 mg once daily): 5.6 (1.0) %
Fluctuation ([16]; MAD day 10, 110 mg once daily): 92.8 (30.7) %
t1/2 ([16]; MAD day 10, 110 mg once daily): 75.3 Hours and 75.3 (11.2) Hours
Tmax ([16]; MAD day 10, 110 mg once daily, median (min, max)): 3.0 (3.0, 6.0) Hours
Ae0‐24 ([16]; MAD day 10, 110 mg once daily): 6.96 (1.7) mg
fe0‐24 ([16]; MAD day 10, 110 mg once daily): 6.3 (1.5) %
intersubject variability (CV%) for exposure parameters ([16]; MAD steady state, all dose cohorts): ≤ 45%
steady state achieved ([16]; MAD, trough levels days 4, 7, 8, 9, 10): ≤ 7 days
Tmax ([16]; human, plasma, oral): 1.5 to 4 h
AUC ([16]; human, plasma, oral, 11 mg): 0.507 µg·h/mL
Cmax ([16]; human, plasma, oral, 11 mg, MAD day 10, 11 mg once daily): 0.0326 µg/mL
AUC ([16]; human, plasma, oral, 33 mg): 1.81 µg·h/mL
Cmax ([16]; human, plasma, oral, 33 mg, MAD day 10, 33 mg once daily): 0.118 µg/mL
AUC ([16]; human, plasma, oral, 66 mg): 4.63 µg·h/mL
Cmax ([16]; human, plasma, oral, 66 mg, MAD day 10, 66 mg once daily): 0.317 µg/mL
AUC ([16]; human, plasma, oral, 110 mg): 8.49 µg·h/mL
Cmax ([16]; human, plasma, oral, 110 mg, MAD day 10, 110 mg once daily): 0.557 µg/mL
CL renal ([16]; human, oral, 11 mg): 0.012 L/h/kg
CL renal ([16]; human, oral, 33 mg): 0.012 L/h/kg
CL renal ([16]; human, oral, 66 mg): 0.012 L/h/kg
CL renal ([16]; human, oral, 110 mg): 0.012 L/h/kg
Compound: CC(=O)O.NC(=O)c1cnc(N[C@@H]2CCCC[C@@H]2N)nc1Nc1cccc(-n2nccn2)c1 [PRT062607, 4‐((3‐(2H‐1,2,3‐triazol‐2‐yl)phenyl)amino)‐2‐(((1R,2S)‐2‐aminocyclohexyl)amino)pyrimidine‐5‐carboxamide acetate]
effect on CD3/CD28‐induced T‐cell activation [4]: no effect
IC50 [5]: 1.05 µM
effect on fMLP stimulation (SYK‐independent) [6, 20]: no effect
inhibition of fMLP‐mediated basophil degranulation [6, 21]: No inhibition
opRBC‐induced ROS formation, concentration‐dependent ([7]; replicate experiments, different donors): inhibited
opRBC‐induced ROS generation ([7]; whole blood pretreated with 4 μM): completely abrogated
inhibition of PMA‐mediated pERK Y204 [8]: No consistent inhibition
% inhibition hind paw inflammation ([9]; 10 mg/kg): 55%
% inhibition hind paw inflammation ([9]; 15 mg/kg): 90%
inhibition of PMA‐induced pERK Y204 [10]: inability
effect on PMA‐induced T‐cell activation [11]: no effect
overall safety and tolerability ([12]; SAD and MAD, entire range of doses): safe and well tolerated
serious adverse events ([12]; SAD, 3 to 400 mg): no serious adverse events
number of reported TEAEs ([12]; SAD, 200‐mg dose group): 15
subject incidence of TEAEs ([12]; SAD, 200‐mg dose group): 67%
number of reported TEAEs ([12]; SAD, 300‐mg dose group): 7
subject incidence of TEAEs ([12]; SAD, 300‐mg dose group): 67%
number of reported TEAEs ([12]; SAD, 400‐mg dose group): 3
subject incidence of TEAEs ([12]; SAD, 400‐mg dose group): 17%
moderate intensity TEAEs (dizziness, headache, musculoskeletal pain) ([12]; SAD, all PRT062607 doses): 3
subjects with abdominal pain ([12]; SAD, all PRT062607 doses): 3 subjects
subjects with diarrhea ([12]; SAD, all PRT062607 doses): 3 subjects
subjects with dizziness ([12]; SAD, all PRT062607 doses): 3 subjects
subjects with headache ([12]; SAD, all PRT062607 doses): 6 subjects
subjects with nausea ([12]; SAD, all PRT062607 doses): 3 subjects
subjects with rhinitis ([12]; SAD, all PRT062607 doses): 2 subjects
number of TEAEs ([12]; SAD, all subjects receiving PRT062607): 37
subjects reporting TEAEs ([12]; SAD, all subjects receiving PRT062607 (17/42)): 40%
serious adverse events ([14]; 11 to 110 mg once daily for 10 days): no SAEs
AEs considered by the investigator related to the study drug ([14]; 71 of 96 AEs): 74%
number of AEs reported ([14]; all PRT062607 doses): 96
subjects reporting AEs ([14]; all PRT062607 doses (13 subjects)): 54.2%
effect on FcγR‐mediated (opRBC) DC activation, surface CD80/86 and MHCII [15]: inhibited
inhibition of LPS‐induced DC activation [17]: No inhibition
inhibition of BCR‐mediated pSYK Y352 [18, 21]: No consistent inhibition
inhibition of LYN‐mediated pSYK ([18]; SAD study, versus plasma concentration): No concentration‐dependent inhibition
effect on PMA stimulation (SYK‐independent) [19, 20]: no effect
inhibition of PMA‐induced B‐cell activation [19, 21]: no inhibition
